# Rows were chosen to be rich in hits. Some 4.3% of all compounds tested hit in one or more screens of this group.
# ALR H2O2 inh: human ALR oxidase inhibition via reduced H2O2; AID 485317; P55789; purified ALR, DTT oxidation, H2O2 HRP-luminol luminescence; inhibition, % (no concentration beside the values); 3.8% of 290,000 active;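 active means mean replicate inhibition above about 79%, with every replicate also reaching it, limit read from the data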
# PREPL inhibitor: inhibitors of human prolyl oligopeptidase-like enzyme PREPL; Q4J6C6; recombinant PREPL, fluorescence polarization activity-based probe; inhibition, % at 5.96 µM; 0.68% of 320,000 active; AID 2751; in the data active means inhibition above about 43%;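 further: 0% = enzyme with DMSO and 100% = wells lacking enzyme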
# Target sequence (Q4J6C6 whole entry, looked up): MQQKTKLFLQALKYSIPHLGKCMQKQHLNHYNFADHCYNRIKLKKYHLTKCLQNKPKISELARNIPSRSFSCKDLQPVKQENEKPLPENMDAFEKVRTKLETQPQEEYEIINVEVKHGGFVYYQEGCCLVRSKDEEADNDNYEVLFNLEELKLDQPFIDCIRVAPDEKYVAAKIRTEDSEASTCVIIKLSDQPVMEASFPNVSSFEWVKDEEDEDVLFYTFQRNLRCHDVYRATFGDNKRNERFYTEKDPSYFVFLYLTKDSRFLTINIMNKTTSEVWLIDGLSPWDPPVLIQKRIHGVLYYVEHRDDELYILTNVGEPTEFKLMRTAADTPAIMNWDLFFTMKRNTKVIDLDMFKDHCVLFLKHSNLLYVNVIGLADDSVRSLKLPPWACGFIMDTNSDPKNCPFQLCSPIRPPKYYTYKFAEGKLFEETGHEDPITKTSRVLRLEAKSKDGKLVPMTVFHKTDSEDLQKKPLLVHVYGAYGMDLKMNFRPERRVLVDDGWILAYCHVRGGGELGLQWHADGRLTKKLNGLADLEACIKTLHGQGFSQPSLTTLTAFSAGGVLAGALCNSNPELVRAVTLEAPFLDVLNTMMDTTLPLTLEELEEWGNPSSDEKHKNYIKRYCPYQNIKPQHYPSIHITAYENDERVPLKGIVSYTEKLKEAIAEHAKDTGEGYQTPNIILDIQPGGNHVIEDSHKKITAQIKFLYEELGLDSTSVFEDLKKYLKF
# UBC13 inh: inhibitors of human UBC13 polyubiquitin chain formation; inhibition, % at 20 µM; 0.47% of 330,000 active; TR-FRET; in the data active means inhibition above about 45%, passing the limit was not always enough
# RBBP9 inhibitor: human RBBP9 hydrolase inhibition; O75884; recombinant RBBP9, FP-Rh probe fluorescence polarization; inhibition, % at 7.94 µM; 0.2% of 220,000 active; AID 1515;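 active means inhibition above the campaign mean of all tested compounds plus 3 SD, cut at about 14% in these data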;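 further: plate controls were DMSO wells with RBBP9 for no effect and wells lacking RBBP9 protein for full effect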
#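 Test system – recombinant human RBBP9 · Input – RBBP9 2.5 µM in dispensing solution, pre-mixing · Medium – Tris buffer pH 8.0, NaCl, Pluronic · Schedule – preincubation 30 min plus labeling 45 min at 25 °C · Measured by – fluorescence polarization · Measure – % inhibition · Controls – DMSO and no-protein wells · Replicates – one well per compound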
# Rin1-Abl PPI inh: inhibitors of human Rin1-Abl protein interaction | P00519+Q13671 | TR-FRET Rin1/Abl binding, biochemical | inhibition, % at 7.35 µM | 0.4% of 360,000 active; in the data active means inhibition above about 5%, passing the limit was not always enough
# UBC9 SUMO inh: blocks human SUMOylation mediated by UBC9; 0.36% of 290,000 active; inhibition, % at 35 µM; HTRF SUMOylation assay, SAE1/SAE2 + UBC9, in vitro; P63279; in the data active means inhibition above about 50%, passing the limit was not always enough
# * marks the source's active call; other numbers are inactive results; ? = inconclusive; . = no result shown.
SMILES,ALR H2O2 inh,PREPL inhibitor,UBC13 inh,RBBP9 inhibitor,Rin1-Abl PPI inh,UBC9 SUMO inh
Cc1cc2n(n1)C(c1ccc3c(c1)OCO3)Nc1c(C)cccc1-2 (stereo unspecified),98*,2,2,-6,-1,-3
Nc1cc(=O)[nH]c(SCC(=O)Nc2ccc(Br)cc2)n1,98*,-5,4,-5,-2,1
CN1C(=O)C(N=Nc2ccccc2C(=O)O)N(C)C1=S (stereo unspecified),98*,-3,-184,-7,0,-4
N#C/C(=C\c1cccnc1)C(=O)Nc1cccc(Cl)c1,88*,-24,22,-6,-5,-7
Cc1cc(=O)[nH]c2c(C)cc(S(=O)(=O)Nc3ccc(O)cc3)cc12,99*,3,-7,.,5,1
O=C(NC(=S)N1CCN(c2ccc([N+](=O)[O-])cc2)CC1)c1ccco1,-5,-6,-13,-4,0,14
CCCn1nc(NS(=O)(=O)c2ccccc2[N+](=O)[O-])c2cc3ccccc3nc21,66,11,-11,.,-4,2
Cc1cc(=O)oc2cc(NC(=O)c3cc([N+](=O)[O-])ccc3N3CCOCC3)ccc12,2,9,-21,-1,-8,12
Cc1ccc(/C=C/C(=O)c2ccc(O)cc2)cc1,11,-8,-15,-6,-1,0
N#C/C(=C\c1cccnc1)C(=O)Nc1cccc2ccccc12,95*,-2,-2,-4,0,18
CSc1ccc(CN(C)C(=O)c2cc(=O)[nH]c3ccccc23)cc1,-4,-5,7,.,-3,5
Clc1nnc(N/N=C/c2ccccc2)c2ccccc12,22,20,-8,4,0,-6
CC(NC(=O)CNC(=O)c1ccc2c(c1)OCO2)c1ccc(S(N)(=O)=O)cc1 (stereo unspecified),44,23,-2,.,1,.
CC(=O)NN1C(=O)/C(=C\c2ccc(Br)o2)SC1=S,-11,-8,-1,-6,1,41
NC(=Nc1ccc(N)cc1)C(N)=Nc1ccc(N)cc1,99*,38,-4,7,-2,-10
O=[N+]([O-])c1cc([N+](=O)[O-])c(Oc2c(F)ccc(F)c2F)cc1NN1CCCCC1,96*,-6,-2,.,0,-10
CC(=C\c1ccccc1)/C=C1/SC(=S)N(CCCC(=O)O)C1=O,14,.,-26,.,2,7
COc1cc(CNc2ccc3[nH]c(=O)[nH]c3c2)ccc1OCc1ccccc1Cl,-55,35,6,.,2,-1
Cc1ccc(NCc2ccc([N+](=O)[O-])s2)cc1,98*,12,-1,.,-2,6
CCCCOc1ccccc1C(=O)NNC(=S)NC(=O)c1ccccc1[N+](=O)[O-],84*,3,-21,.,1,-22
Cc1ccc2[nH]cc(CCNC(=O)c3cccnc3)c2c1,96*,23,-2,-5,-1,5
O=[N+]([O-])/C(Cl)=C(/NCCO)C(Cl)=C(Cl)Cl,.,.,.,.,3,.
COc1ccc(N2CCN(C(CNC(=O)C(=O)NCCCn3ccnc3)c3cccnc3)CC2)cc1 (stereo unspecified),90*,6,4,-6,-5,3
COc1ccc(NC(=O)COC(=O)CCCc2c[nH]c3ccccc23)cc1,85*,22,6,-14,4,19
O=C(NN=Cc1c(F)cccc1F)c1ccccc1NS(=O)(=O)c1cccs1,33,6,7,.,0,.
SMILES,ALR H2O2 inh,PREPL inhibitor,UBC13 inh,RBBP9 inhibitor,Rin1-Abl PPI inh,UBC9 SUMO inh
COC(=O)c1cc(=O)n(-c2ccccc2)c(=Nc2ccccc2)s1,4,-13,5,-9,-1,9
Cc1cc(=O)[nH]c(N/N=C/c2ccccc2C(F)(F)F)n1,-3,6,-1,-6,-1,1
C=CCn1c(SCc2csc(-c3ccc(Cl)cc3)n2)nnc1-c1ccccc1OC,81*,13,-7,-7,-2,-5
Cc1cc(NC(=O)Nc2cccc(C)c2C)no1,99*,1,-15,1,2,-7
O=C(NCCCO)C(=O)NCCc1ccc(Cl)cc1,-3,1,5,-1,0,6
CNC(=O)c1c(NC(=O)c2ccco2)sc2c1CCC2,?,10,-4,.,-5,12
O=C(O)CCc1ccc(-c2cccs2)n1NC(=O)c1cccs1,99*,14,-12,-8,-2,19
Oc1[nH]c2ccccc2c1N=NC(=S)NCCc1ccccc1,23,6,.,-9,-3,-17
O=C(NC(=S)Nc1cccc2c(O)cccc12)c1ccco1,99*,21,-16,.,0,58
Cc1ccc(CN2CCN(c3cccc4[nH]ccc34)CC2)cc1,99*,42,5,.,-3,3

# Screening results (PubChem)
